Assays:
Assay type in all cases: cell-based
NaV1.2 = NaV1.2 (Rattus norvegicus, UniProt P04775); experiment: whole-cell patch-clamp, off-target channel, 10 μM compound; details: vs 0.1% DMSO
Procedure, shortened: (§1)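 NaV channels, transiently transfected HEK293T cells, whole-cell, 16–24 h after seeding. Pipette (mM): 140 CsF, 1 EGTA, 10 NaCl, 10 HEPES, pH 7.4. Bath (mM): 140 NaCl, 5 KCl, 2 CaCl2, 1 MgCl2, 10 glucose, 10 HEPES, pH 7.4. Bath with 0.1% DMSO applied before 10 μM test compound. Inhibition ratios compared by unpaired t-test, n = 5.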

Kir1.1 = molecular target: T1, Kir1.1 (Homo sapiens, UniProt P48048); experiment: whole-cell patch-clamp, off-target channel, 10 μM compound; details: vs 0.1% DMSO
T1 sequence (P48048 1-391): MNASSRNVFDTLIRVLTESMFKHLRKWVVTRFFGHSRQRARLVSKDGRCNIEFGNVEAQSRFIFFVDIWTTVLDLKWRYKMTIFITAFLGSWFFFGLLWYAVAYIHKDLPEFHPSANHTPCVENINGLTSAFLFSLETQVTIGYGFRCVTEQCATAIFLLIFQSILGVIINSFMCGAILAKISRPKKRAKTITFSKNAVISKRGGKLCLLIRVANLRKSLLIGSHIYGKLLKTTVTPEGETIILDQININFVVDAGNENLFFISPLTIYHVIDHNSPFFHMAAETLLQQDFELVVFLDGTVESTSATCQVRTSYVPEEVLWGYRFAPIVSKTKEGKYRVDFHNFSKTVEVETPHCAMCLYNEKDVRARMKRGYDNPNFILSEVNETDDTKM
Procedure, shortened: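 Kir channels in transfected HEK293T cells, whole-cell. Pipette (mM): 135 KCl, 2 MgCl2, 10 HEPES, 1 EGTA, 4 Na2-ATP, pH 7.3. Bath (mM): 135 NaCl, 5 KCl, 1.5 CaCl2, 1 MgCl2, 10 HEPES, 10 glucose, pH 7.4. 0.1% DMSO bath applied before 10 μM test compound. Inhibition ratios compared by unpaired t-test, n = 5.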

ASIC3 = molecular target: T2, ASIC3 (Rattus norvegicus, UniProt O35240); experiment: whole-cell patch-clamp, off-target channel, 10 μM compound; details: vs 0.1% DMSO
T2 sequence (O35240 1-533): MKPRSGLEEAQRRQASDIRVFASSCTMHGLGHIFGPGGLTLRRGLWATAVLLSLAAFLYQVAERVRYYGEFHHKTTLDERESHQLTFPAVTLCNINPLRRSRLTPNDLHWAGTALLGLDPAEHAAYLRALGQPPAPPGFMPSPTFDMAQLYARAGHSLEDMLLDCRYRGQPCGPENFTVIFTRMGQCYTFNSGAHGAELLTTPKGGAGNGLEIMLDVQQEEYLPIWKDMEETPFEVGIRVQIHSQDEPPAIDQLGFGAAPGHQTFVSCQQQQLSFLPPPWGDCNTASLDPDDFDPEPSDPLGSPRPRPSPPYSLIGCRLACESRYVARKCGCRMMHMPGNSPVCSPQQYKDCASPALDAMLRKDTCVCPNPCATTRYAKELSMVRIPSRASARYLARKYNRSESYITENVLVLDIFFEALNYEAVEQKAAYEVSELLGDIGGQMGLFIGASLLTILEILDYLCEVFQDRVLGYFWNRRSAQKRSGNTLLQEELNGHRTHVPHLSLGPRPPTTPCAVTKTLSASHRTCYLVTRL
Procedure, shortened: (§2)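 ASIC channels in transfected HEK293T cells, whole-cell. Pipette (mM): 140 CsF, 11 EGTA, 1 CaCl2, 2 TEA-Cl, 4 MgCl2, 10 HEPES, pH 7.3. NaCl-based bath with 20 mM HEPES (pH 7.4) or 20 mM MES (pH 5.5). 0.1% DMSO bath applied before 10 μM test compound. Inhibition ratios compared by unpaired t-test, n = 5.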

NaV1.5 = NaV1.5 (Homo sapiens, UniProt Q14524); experiment: whole-cell patch-clamp, off-target channel, 10 μM compound
Procedure, shortened: as §1

NaV1.7 = NaV1.7 (Homo sapiens, UniProt Q15858); experiment: as above
Sequence of NaV1.7 (Q15858 whole entry): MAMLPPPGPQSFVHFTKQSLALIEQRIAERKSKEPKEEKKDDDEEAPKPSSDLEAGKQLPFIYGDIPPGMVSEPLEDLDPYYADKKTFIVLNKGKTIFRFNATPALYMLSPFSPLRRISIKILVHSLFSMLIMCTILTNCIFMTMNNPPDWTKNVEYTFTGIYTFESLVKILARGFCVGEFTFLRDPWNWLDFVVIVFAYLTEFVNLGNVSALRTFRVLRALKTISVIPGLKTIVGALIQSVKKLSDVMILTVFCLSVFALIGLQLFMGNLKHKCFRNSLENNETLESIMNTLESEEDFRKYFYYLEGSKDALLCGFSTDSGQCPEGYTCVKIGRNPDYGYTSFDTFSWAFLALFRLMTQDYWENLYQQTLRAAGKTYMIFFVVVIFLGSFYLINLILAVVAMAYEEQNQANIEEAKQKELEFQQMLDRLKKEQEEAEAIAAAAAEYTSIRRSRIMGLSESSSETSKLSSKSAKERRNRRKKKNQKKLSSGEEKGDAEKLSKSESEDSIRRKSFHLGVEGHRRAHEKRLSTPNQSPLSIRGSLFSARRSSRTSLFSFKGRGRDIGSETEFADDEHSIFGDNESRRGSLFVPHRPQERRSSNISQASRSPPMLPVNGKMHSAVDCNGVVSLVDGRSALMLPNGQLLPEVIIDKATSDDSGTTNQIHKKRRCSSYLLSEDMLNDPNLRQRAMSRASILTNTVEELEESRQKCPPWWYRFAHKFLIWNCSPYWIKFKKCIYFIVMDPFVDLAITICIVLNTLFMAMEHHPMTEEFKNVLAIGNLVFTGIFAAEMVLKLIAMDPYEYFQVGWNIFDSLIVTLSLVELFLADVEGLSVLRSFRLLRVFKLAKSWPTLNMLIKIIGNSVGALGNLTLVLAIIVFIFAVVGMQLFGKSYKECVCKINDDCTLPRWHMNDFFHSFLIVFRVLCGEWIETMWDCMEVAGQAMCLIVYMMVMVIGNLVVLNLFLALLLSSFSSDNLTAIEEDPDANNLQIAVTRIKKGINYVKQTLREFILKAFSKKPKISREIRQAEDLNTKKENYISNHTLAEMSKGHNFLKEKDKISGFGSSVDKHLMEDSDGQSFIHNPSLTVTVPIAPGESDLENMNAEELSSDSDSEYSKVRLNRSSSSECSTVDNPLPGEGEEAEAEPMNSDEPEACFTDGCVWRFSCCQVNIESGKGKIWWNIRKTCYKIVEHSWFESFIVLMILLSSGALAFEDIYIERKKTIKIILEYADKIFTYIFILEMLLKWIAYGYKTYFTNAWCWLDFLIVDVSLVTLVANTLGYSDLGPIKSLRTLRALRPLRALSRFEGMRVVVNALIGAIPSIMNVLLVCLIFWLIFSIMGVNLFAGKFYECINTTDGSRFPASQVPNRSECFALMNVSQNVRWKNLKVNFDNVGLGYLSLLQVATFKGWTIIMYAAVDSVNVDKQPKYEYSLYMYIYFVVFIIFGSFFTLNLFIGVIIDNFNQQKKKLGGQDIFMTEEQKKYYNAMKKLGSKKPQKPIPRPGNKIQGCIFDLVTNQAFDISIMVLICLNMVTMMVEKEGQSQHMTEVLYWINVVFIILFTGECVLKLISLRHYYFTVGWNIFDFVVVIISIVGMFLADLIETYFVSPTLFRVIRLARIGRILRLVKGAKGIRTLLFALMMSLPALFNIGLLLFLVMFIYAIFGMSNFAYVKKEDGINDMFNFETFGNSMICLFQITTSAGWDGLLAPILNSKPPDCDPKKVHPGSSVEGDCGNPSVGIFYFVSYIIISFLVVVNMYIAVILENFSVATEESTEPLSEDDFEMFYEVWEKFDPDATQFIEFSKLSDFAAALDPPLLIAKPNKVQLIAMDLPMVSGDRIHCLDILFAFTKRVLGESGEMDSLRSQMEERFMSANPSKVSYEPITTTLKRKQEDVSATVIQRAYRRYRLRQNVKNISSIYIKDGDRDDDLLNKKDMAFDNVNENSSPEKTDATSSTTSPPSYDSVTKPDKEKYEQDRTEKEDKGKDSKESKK
Procedure, shortened: as §1

hERG = hERG (Homo sapiens, UniProt Q12809); experiment: whole-cell patch-clamp, off-target channel, 10 μM compound
Procedure, shortened: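 hERG, transiently transfected HEK293T cells, whole-cell recording 16–24 h after seeding. Bath containing 0.1% DMSO applied first, then 10 μM test compound. Inhibition ratio from DMSO compared with that from compound by unpaired t-test, n = 5.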

Kir2.1 = Kir2.1 (Homo sapiens, UniProt P63252); experiment: whole-cell patch-clamp, off-target channel, 10 μM compound; details: vs 0.1% DMSO
Sequence of Kir2.1 (P63252 whole entry): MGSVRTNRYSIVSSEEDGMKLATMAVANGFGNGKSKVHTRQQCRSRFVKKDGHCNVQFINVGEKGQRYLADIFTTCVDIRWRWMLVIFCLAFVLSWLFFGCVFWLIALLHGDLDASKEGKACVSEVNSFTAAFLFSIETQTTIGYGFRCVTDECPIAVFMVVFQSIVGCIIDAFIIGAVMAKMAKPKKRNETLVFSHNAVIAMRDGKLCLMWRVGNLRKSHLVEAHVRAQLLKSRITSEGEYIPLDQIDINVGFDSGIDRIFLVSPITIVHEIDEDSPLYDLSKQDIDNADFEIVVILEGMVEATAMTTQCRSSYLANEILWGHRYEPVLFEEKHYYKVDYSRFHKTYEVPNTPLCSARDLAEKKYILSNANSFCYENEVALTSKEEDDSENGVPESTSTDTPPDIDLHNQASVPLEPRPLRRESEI

CaV3.1 = CaV3.1 (Homo sapiens, UniProt O43497); experiment: whole-cell patch-clamp, off-target channel, 10 μM compound
Procedure, shortened: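 CaV channels in transfected HEK293T cells, whole-cell. Pipette (mM): 120 CsMeSO3, 2 Mg-ATP, 11 EGTA, 10 HEPES, pH 7.4. Bath (mM): 138 NaCl, 5.6 KCl, 2.6 CaCl2, 20 TEA-Cl, 5 glucose, 5 HEPES, pH 7.4. 0.1% DMSO bath applied before 10 μM test compound. Inhibition ratios compared by unpaired t-test, n = 5.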

ASIC1a = ASIC1a (Rattus norvegicus, UniProt P55926); experiment: whole-cell patch-clamp, off-target channel, 10 μM compound; details: vs 0.1% DMSO
Sequence of ASIC1a (P55926 whole entry): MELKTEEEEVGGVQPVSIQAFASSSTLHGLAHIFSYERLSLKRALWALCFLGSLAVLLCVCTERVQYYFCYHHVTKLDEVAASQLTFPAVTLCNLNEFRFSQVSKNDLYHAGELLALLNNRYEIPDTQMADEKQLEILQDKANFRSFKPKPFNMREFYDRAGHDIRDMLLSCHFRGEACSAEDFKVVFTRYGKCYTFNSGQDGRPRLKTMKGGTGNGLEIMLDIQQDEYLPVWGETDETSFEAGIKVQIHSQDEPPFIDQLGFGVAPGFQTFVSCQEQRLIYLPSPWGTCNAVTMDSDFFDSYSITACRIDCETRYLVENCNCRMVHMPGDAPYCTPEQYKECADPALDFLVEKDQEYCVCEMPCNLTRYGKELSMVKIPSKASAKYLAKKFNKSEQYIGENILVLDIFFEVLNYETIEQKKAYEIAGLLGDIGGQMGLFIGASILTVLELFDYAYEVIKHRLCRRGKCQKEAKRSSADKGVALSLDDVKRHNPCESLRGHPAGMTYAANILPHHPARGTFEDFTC
Procedure, shortened: as §2

mOtop1 D244A = mOtop1 D244A (Mus musculus, UniProt Q80VM9, D244A); experiment: patch-clamp, mOtop1 mutant; details: 10 μM; pH 5.5
Procedure, shortened: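 Alanine-substituted mOtop1 mutants were co-transfected (2.5 μg channel plus 0.5 μg EGFP plasmid, Lipofectamine 2000) into PAC-knockout HEK293T cells. Whole-cell recording 16–24 h after seeding on PLL coverslips. Pipette (mM): 120 Cs-aspartate, 15 CsCl, 2 Mg-ATP, 5 EGTA, 2.4 CaCl2, 10 HEPES, pH 7.3. Bath (mM): 160 NMDG-Cl, 2 CaCl2, 10 MES, pH 5.5, with 10 μM test compound. Response compared with wild-type mOtop1.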

mOtop1 R554Q = mOtop1 R554Q (Mus musculus, UniProt Q80VM9, R554Q); experiment: patch-clamp, mOtop1 mutant; details: Fig 5G, H

Sequence of NaV1.2 (P04775 whole entry): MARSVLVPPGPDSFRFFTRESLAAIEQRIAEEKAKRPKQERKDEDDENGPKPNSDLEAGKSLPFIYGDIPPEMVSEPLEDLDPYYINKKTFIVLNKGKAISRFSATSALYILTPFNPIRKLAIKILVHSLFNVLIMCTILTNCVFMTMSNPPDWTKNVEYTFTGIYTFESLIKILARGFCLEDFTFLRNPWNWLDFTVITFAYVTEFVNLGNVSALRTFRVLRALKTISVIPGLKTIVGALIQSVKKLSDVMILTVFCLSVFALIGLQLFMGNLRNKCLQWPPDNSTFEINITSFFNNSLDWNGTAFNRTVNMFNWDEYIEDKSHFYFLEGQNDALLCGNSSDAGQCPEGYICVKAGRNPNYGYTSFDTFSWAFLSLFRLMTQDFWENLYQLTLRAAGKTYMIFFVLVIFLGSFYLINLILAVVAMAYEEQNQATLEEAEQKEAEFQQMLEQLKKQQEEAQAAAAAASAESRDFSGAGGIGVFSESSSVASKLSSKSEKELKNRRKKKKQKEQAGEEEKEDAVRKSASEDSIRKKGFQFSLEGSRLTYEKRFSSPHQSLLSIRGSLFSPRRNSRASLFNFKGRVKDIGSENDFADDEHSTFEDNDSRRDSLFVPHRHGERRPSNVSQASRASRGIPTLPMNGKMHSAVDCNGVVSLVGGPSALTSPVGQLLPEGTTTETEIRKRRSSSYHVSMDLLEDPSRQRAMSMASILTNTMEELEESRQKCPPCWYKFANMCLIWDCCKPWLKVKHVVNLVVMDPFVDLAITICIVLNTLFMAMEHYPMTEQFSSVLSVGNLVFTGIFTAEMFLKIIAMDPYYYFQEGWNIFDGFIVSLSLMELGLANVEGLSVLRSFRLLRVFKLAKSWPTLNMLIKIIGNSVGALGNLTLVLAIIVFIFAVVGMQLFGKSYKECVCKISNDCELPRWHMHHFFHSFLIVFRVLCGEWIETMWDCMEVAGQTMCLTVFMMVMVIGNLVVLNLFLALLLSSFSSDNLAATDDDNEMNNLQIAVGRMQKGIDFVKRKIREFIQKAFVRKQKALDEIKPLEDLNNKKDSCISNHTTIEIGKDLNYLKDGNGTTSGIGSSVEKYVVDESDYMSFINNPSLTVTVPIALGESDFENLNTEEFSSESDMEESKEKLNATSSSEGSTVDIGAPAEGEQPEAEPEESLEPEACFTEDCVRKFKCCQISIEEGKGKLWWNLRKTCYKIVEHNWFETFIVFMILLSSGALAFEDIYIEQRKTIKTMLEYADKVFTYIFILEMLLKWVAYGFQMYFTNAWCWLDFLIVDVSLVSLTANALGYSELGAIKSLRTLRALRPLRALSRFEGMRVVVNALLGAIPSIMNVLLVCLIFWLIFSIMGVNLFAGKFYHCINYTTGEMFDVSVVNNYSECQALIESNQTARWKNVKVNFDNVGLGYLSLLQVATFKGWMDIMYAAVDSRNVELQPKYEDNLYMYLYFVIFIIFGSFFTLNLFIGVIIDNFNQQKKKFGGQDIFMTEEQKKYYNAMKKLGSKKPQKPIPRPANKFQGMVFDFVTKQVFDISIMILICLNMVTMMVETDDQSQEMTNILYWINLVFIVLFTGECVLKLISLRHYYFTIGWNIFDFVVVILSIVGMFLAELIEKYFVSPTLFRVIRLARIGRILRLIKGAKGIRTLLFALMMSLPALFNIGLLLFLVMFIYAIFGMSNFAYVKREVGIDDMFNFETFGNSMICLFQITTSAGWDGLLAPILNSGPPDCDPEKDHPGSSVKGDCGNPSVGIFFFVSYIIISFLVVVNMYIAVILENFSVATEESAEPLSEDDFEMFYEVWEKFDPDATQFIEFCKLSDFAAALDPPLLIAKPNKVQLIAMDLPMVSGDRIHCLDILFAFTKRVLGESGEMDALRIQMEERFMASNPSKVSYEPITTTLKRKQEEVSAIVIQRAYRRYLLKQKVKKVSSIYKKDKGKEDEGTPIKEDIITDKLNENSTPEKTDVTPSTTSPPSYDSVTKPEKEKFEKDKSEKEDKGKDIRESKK

Row | sensitivity of channel to compound (NaV1.2) | sensitivity of channel to compound (Kir1.1) | sensitivity of channel to compound (ASIC3) | inhibition ratio (NaV1.7) [%] | sensitivity of channel to compound (Kir2.1) | sensitivity of channel to compound (CaV3.1; vs 0.1% DMSO) | sensitivity of channel to compound (ASIC1a) | sensitivity of channel to compound (NaV1.7; vs 0.1% DMSO) | inhibition ratio (CaV3.1) [%] | response of mutant to MFaN compared to wild-type mOtop1 (mOtop1 D244A) | effect of mutation on MFaN's potentiation effect vs WT mOtop1 (mOtop1 R554Q) | SMILES | inhibition ratio (NaV1.5) [%] | inhibition ratio (hERG) [%]
1 | completely resistant | completely resistant | completely resistant |  |  |  |  |  |  |  |  | Cc1cc(NC(=O)c2ccc(Br)o2)ccc1NC(=O)c1ccco1 [B2FAMP, 5-Bromo-N-[4-(2-furoylamino)-3-methylphenyl]-2-furamide] |  | 
2 | completely resistant | completely resistant | completely resistant | 11.3 | completely resistant | completely resistant | completely resistant |  |  |  |  | CC(C)c1noc2ncc(C(=O)c3ccccc3O)cc12 [HIMOP, (2-hydroxyphenyl)-(3-propan-2-yl-5-isoxazolo[5,4-b]pyridinyl)methanone] | 8.9 | 8.5
3 | completely resistant | completely resistant | completely resistant |  | completely resistant |  | completely resistant | completely resistant | 11.7 | markedly reduced | eliminated | Cc1ccc(C(=O)Nc2ccc3ccccc3c2)o1 [MFaN, 5-methyl-N-2-naphthyl-2-furamide] | 14.8 | 13.7

From paper PMC11865470 (Communications Biology, 2025)
